Marks after values point to notes of the source that are not given here.
Tests used:
[1] = Plasma pharmacokinetics of TSU-68 in phase I patients; assay type: in vivo, human; conditions: for AUC(0-t) / AUC / Cmax / half-life / Tmax: human, plasma, oral
plasma VEGF = experiment: Angiogenesis-related factor: plasma VEGF; assay type: in vivo, human
How it was run: (§1)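 Plasma and urine were collected from patients before treatment and after day 8 and day 28 of oral test compound dosing, and analysed at a central commercial laboratory. ELISA kits were used for human VEGF (plasma and urine), ELAM-1, VCAM-1 and soluble t-PA. Soluble PAI-1 was measured by latex photometric immunoassay. Values are reported as median (range) per time point.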

PAI-1 = experiment: Angiogenesis-related factor: PAI-1; assay type: in vivo, human
How it was run: as §1

[2] = 100 mg/m^2 after meals, previous clinical study; cited from earlier work
[3] = test system: patients with advanced solid tumors; conditions: b.i.d., between-meal conditions; cited from earlier work
[4] = PD patients (13 pts.), Wilcoxon signed rank-sum test

Structure (SMILES): Cc1[nH]c(/C=C2\C(=O)Nc3ccccc32)c(C)c1CCC(=O)O [TSU-68, (Z)-5-[(1,2-dihydro-2-oxo-3H-indol-3-ylidene)methyl]-2,4-dimethyl-1H-pyrrole-3-propanoic acid]
- AUC0–t ([1]; b.i.d. after meal, 1st dose, 400 mg/m^2, n=6, mean ± SD): 76.44 ± 23.07 h
- AUC0–t ([1]; b.i.d. after meal, 3rd dose, 200 mg/m^2, n=3, mean ± SD): 33.28 ± 4.329 h
- AUC0–t ([1]; b.i.d. after meal, 3rd dose, 500 mg/m^2, n=3, mean ± SD): 45.74 ± 14.59 h
- C max and AUC after repeated administration versus 1st administration on day 1 ([1]; b.i.d. regimen, any dose level, days 2 and 28): approximately twofold lower
- AUC(0-t) ([1]; 200 mg/m2, AUC0–t, b.i.d. after meal, 1st dose, 200 mg/m^2, n=3, mean ± SD): 55200 ± 5360 ng·h/mL
- AUC(0-t) ([1]; 200 mg/m2, AUC0–t, b.i.d. after meal, 56th dose, 200 mg/m^2, n=3, mean ± SD): 32200 ± 1540 ng·h/mL
- AUC(0-t) ([1]; 200 mg/m2, AUC0–t, t.i.d. after meal, 1st dose, 200 mg/m^2, n=6, mean ± SD): 37000 ± 18200 ng·h/mL
- AUC(0-t) ([1]; 200 mg/m2, AUC0–t, t.i.d. after meal, 2nd dose, 200 mg/m^2, n=6, mean ± SD): 31500 ± 12500 ng·h/mL
- AUC ([1]; 200 mg/m2, AUC Day 28, Pt 1, Cervical ca., b.i.d. 200 mg/m^2 (800 mg/day)): 32800 ng·h/mL
- AUC ([1]; 200 mg/m2, AUC Day 28, Pt 2, NSCLC, b.i.d. 200 mg/m^2 (800 mg/day)): 33400 ng·h/mL
- AUC ([1]; 200 mg/m2, AUC Day 28, Pt 13, Colon ca., t.i.d. 200 mg/m^2 (1200 mg/day)): 25300 ng·h/mL
- AUC ([1]; 200 mg/m2, AUC Day 28, Pt 14, Soft tissue sa., t.i.d. 200 mg/m^2 (600 mg/day)): 19000 ng·h/mL
- Cmax ([1]; 200 mg/m2, C max, b.i.d. after meal, 1st dose, 200 mg/m^2, n=3, mean ± SD): 11200 ± 1150 ng/mL
- Cmax ([1]; 200 mg/m2, C max, b.i.d. after meal, 3rd dose, 200 mg/m^2, n=3, mean ± SD): 6000 ± 671 ng/mL
- Cmax ([1]; 200 mg/m2, C max, b.i.d. after meal, 56th dose, 200 mg/m^2, n=3, mean ± SD): 4790 ± 526 ng/mL
- Cmax ([1]; 200 mg/m2, C max, t.i.d. after meal, 1st dose, 200 mg/m^2, n=6, mean ± SD): 11000 ± 5530 ng/mL
- Cmax ([1]; 200 mg/m2, C max, t.i.d. after meal, 2nd dose, 200 mg/m^2, n=6, mean ± SD): 7010 ± 2410 ng/mL
- Cmax ([1]; 200 mg/m2, C max, t.i.d. after meal, 84th dose, 200 mg/m^2, n=6, mean ± SD): 3850 ± 2980 ng/mL
- half-life ([1]; 200 mg/m2, T 1/2, b.i.d. after meal, 1st dose, 200 mg/m^2, n=3, mean ± SD): 142 ± 51.6 min
- half-life ([1]; 200 mg/m2, T 1/2, b.i.d. after meal, 3rd dose, 200 mg/m^2, n=3, mean ± SD): 162 ± 28.3 min
- half-life ([1]; 200 mg/m2, T 1/2, b.i.d. after meal, 56th dose, 200 mg/m^2, N = 2, mean): 208 min
- half-life ([1]; 200 mg/m2, T 1/2, t.i.d. after meal, 1st dose, 200 mg/m^2, N = 3, mean ± SD): 122 ± 27.6 min
- half-life ([1]; 200 mg/m2, T 1/2, t.i.d. after meal, 2nd dose, 200 mg/m^2, N = 2, mean): 179 min
- Tmax ([1]; 200 mg/m2, T max, b.i.d. after meal, 1st dose, 200 mg/m^2, n=3, mean ± SD): 3 ± 1 h
- Tmax ([1]; 200 mg/m2, T max, b.i.d. after meal, 3rd dose, 200 mg/m^2, n=3, mean ± SD): 3.5 ± 2.29 h
- Tmax ([1]; 200 mg/m2, T max, b.i.d. after meal, 56th dose, 200 mg/m^2, n=3, mean ± SD): 2.67 ± 1.16 h
- Tmax ([1]; 200 mg/m2, T max, t.i.d. after meal, 1st dose, 200 mg/m^2, n=6, mean ± SD): 3.08 ± 1.43 h
- Tmax ([1]; 200 mg/m2, T max, t.i.d. after meal, 2nd dose, 200 mg/m^2, n=6, mean ± SD): 3.67 ± 1.37 h
- Tmax ([1]; 200 mg/m2, T max, t.i.d. after meal, 84th dose, 200 mg/m^2, n=6, mean ± SD): 2 ± 1.05 h
- AUC ([1]; 200 mg/m^2 t.i.d., AUC Day 28, Pt 18, Colon ca., t.i.d. 200 mg/m^2 (1,200 mg/day)): 12500 ng·h/mL
- AUC(0-t) ([1]; 400 mg/m2, AUC0–t, b.i.d. after meal, 3rd dose, 400 mg/m^2, n=6, mean ± SD): 40400 ± 10600 ng·h/mL
- AUC(0-t) ([1]; 400 mg/m2, AUC0–t, b.i.d. after meal, 56th dose, 400 mg/m^2, N = 4, mean ± SD): 36900 ± 20300 ng·h/mL
- AUC(0-t) ([1]; 400 mg/m2, AUC0–t, t.i.d. after meal, 1st dose, 400 mg/m^2, n=6, mean ± SD): 41600 ± 21600 ng·h/mL
- AUC(0-t) ([1]; 400 mg/m2, AUC0–t, t.i.d. after meal, 2nd dose, 400 mg/m^2, n=6, mean ± SD): 42000 ± 18900 ng·h/mL
- AUC(0-t) ([1]; 400 mg/m2, AUC0–t, t.i.d. after meal, 84th dose, 400 mg/m^2, n=6, mean ± SD): 31600 ± 16100 ng·h/mL
- Cmax ([1]; 400 mg/m2, C max, b.i.d. after meal, 1st dose, 400 mg/m^2, n=6, mean ± SD): 17100 ± 6590 ng/mL
- Cmax ([1]; 400 mg/m2, C max, b.i.d. after meal, 3rd dose, 400 mg/m^2, n=6, mean ± SD): 8290 ± 2720 ng/mL
- Cmax ([1]; 400 mg/m2, C max, b.i.d. after meal, 56th dose, 400 mg/m^2, N = 4, mean ± SD): 8410 ± 5870 ng/mL
- Cmax ([1]; 400 mg/m2, C max, t.i.d. after meal, 1st dose, 400 mg/m^2, n=6, mean ± SD): 12400 ± 5760 ng/mL
- Cmax ([1]; 400 mg/m2, C max, t.i.d. after meal, 2nd dose, 400 mg/m^2, n=6, mean ± SD): 9340 ± 4510 ng/mL
- Cmax ([1]; 400 mg/m2, C max, t.i.d. after meal, 84th dose, 400 mg/m^2, n=6, mean ± SD): 4780 ± 1950 ng/mL
- half-life ([1]; 400 mg/m2, T 1/2, b.i.d. after meal, 1st dose, 400 mg/m^2, n=6, mean ± SD): 176 ± 41.5 min
- half-life ([1]; 400 mg/m2, T 1/2, b.i.d. after meal, 3rd dose, 400 mg/m^2, n=6, mean ± SD): 207 ± 82 min
- half-life ([1]; 400 mg/m2, T 1/2, b.i.d. after meal, 56th dose, 400 mg/m^2 (6), mean ± SD): 156 ± 31.6 min
- half-life ([1]; 400 mg/m2, T 1/2, t.i.d. after meal, 1st dose, 400 mg/m^2, N = 1): 157 min
- half-life ([1]; 400 mg/m2, T 1/2, t.i.d. after meal, 2nd dose, 400 mg/m^2, N = 3, mean ± SD): 144 ± 68.6 min
- half-life ([1]; 400 mg/m2, T 1/2, t.i.d. after meal, 84th dose, 400 mg/m^2, N = 2, mean): 134 min
- Tmax ([1]; 400 mg/m2, T max, b.i.d. after meal, 1st dose, 400 mg/m^2, n=6, mean ± SD): 2.67 ± 0.817 h
- Tmax ([1]; 400 mg/m2, T max, b.i.d. after meal, 3rd dose, 400 mg/m^2, n=6, mean ± SD): 2.67 ± 0.817 h
- Tmax ([1]; 400 mg/m2, T max, b.i.d. after meal, 56th dose, 400 mg/m^2, N = 4, mean ± SD): 2.38 ± 0.75 h
- Tmax ([1]; 400 mg/m2, T max, t.i.d. after meal, 1st dose, 400 mg/m^2, n=6, mean ± SD): 3.42 ± 1.2 h
- Tmax ([1]; 400 mg/m2, T max, t.i.d. after meal, 2nd dose, 400 mg/m^2, n=6, mean ± SD): 3 ± 1.79 h
- Tmax ([1]; 400 mg/m2, T max, t.i.d. after meal, 84th dose, 400 mg/m^2, n=6, mean ± SD): 2.92 ± 1.2 h
- AUC ([1]; 400 mg/m^2 t.i.d., AUC Day 28, Pt 20, Colon ca., t.i.d. 400 mg/m^2 (1,800 mg/day)): 46800 ng·h/mL
- AUC(0-t) ([1]; 500 mg/m2, AUC0–t, b.i.d. after meal, 1st dose, 500 mg/m^2, n=3, mean ± SD): 103000 ± 45600 ng·h/mL
- AUC(0-t) ([1]; 500 mg/m2, AUC0–t, b.i.d. after meal, 56th dose, 500 mg/m^2, n=3, mean ± SD): 43200 ± 18700 ng·h/mL
- Cmax ([1]; 500 mg/m2, C max, b.i.d. after meal, 1st dose, 500 mg/m^2, n=3, mean ± SD): 22500 ± 10000 ng/mL
- Cmax ([1]; 500 mg/m2, C max, b.i.d. after meal, 3rd dose, 500 mg/m^2, n=3, mean ± SD): 8790 ± 2920 ng/mL
- Cmax ([1]; 500 mg/m2, C max, b.i.d. after meal, 56th dose, 500 mg/m^2, n=3, mean ± SD): 7510 ± 3460 ng/mL
- half-life ([1]; 500 mg/m2, T 1/2, b.i.d. after meal, 1st dose, 500 mg/m^2, n=3, mean ± SD): 141 ± 36 min
- half-life ([1]; 500 mg/m2, T 1/2, b.i.d. after meal, 3rd dose, 500 mg/m^2, n=3, mean ± SD): 200 ± 69.7 min
- half-life ([1]; 500 mg/m2, T 1/2, b.i.d. after meal, 56th dose, 500 mg/m^2, N = 1): 109 min
- Tmax ([1]; 500 mg/m2, T max, b.i.d. after meal, 1st dose, 500 mg/m^2, n=3, mean ± SD): 4 ± 1.73 h
- Tmax ([1]; 500 mg/m2, T max, b.i.d. after meal, 3rd dose, 500 mg/m^2, n=3, mean ± SD): 4.33 ± 1.53 h
- Tmax ([1]; 500 mg/m2, T max, b.i.d. after meal, 56th dose, 500 mg/m^2, n=3, mean ± SD): 3.17 ± 1.44 h
- AUC ([1]; 500 mg/m^2 b.i.d., AUC Day 28, Pt 11, Colon ca., b.i.d. 500 mg/m^2 (1,600 mg/day)): 44600 ng·h/mL
- T 1/2 ([1]; t.i.d. after meal, 84th dose, 200 mg/m^2, N = 5, mean ± SD): 4.773 ± 2.221^e h
- AUC0–t ([1]; t.i.d. after meal, 84th dose, 200 mg/m^2, n=6, mean ± SD): 24.75 ± 13.69 h
- Change of plasma VEGF at day 28 compared to baseline (plasma VEGF; [4]): significantly increasing
- Plasma VEGF, median (plasma VEGF; day 8, 23 patients): 55 pg/mL
- Plasma VEGF, range (plasma VEGF; day 8, 23 patients): <31 to 278 pg/mL
- Plasma VEGF, median (plasma VEGF; day 28, 22 patients): 63 pg/mL
- Plasma VEGF, range (plasma VEGF; day 28, 22 patients): <31 to 270 pg/mL
- Change of PAI-1 at day 28 compared to baseline (PAI-1; [4]): significantly increasing
- PAI-1, median (PAI-1; day 8, 23 patients): 28 ng/mL
- PAI-1, range (PAI-1; day 8, 23 patients): 11 to 92 ng/mL
- PAI-1, median (PAI-1; day 28, 22 patients): 31 ng/mL
- PAI-1, range (PAI-1; day 28, 22 patients): 11 to 120 ng/mL
- Absolute bioavailability [2]: 42%
- Recommended dosage [3]: ≤ 800 mg/m^2
